# From PubChem
# F508del corr – F508del CFTR correction, initial screen, CFBE line, single point; CFBE cells, YFP halide quenching; stimulated with forskolin plus potentiator P3; % fluorescence drop versus neutral controls; activity (quench increase), % at 7.58 µM; hit rate 0.36% among 350,000;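 active = mean added fluorescence quench of at least 8% versus neutral control, with both replicates also reaching 8%; inconclusive = only one of the mean or replicate conditions met; inactive = mean below 8% and not both replicates reaching 8%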;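 note: cells transiently co-express mutant CFTR-F508del with the halide-sensitive YFP; corrector assay measuring rescue of mutant channel to the surface after 24 h compound exposure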
# E-sel inducer – E-selectin induction in HUVECs, primary screen, imaging, HUVEC, immunofluorescence imaging, single point; normalized: neutral wells 0, TNF-alpha wells 100; activation, % at 7.58 µM; hit rate 0.37% among 260,000; P16581;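 active = mean E-selectin-positive cell signal at least 10% of the positive control, reached in at least 60% of replicates, without over 20% cell loss; inconclusive = no rule given, readout overlaps actives, possibly toxicity-flagged; inactive = the rest, including those meeting only one limit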
#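 System: HUVEC / Compound: single concentration / Signal: immunofluorescence imaging / Read-out: percent E-selectin-positive cells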
# ERAP1 inh – human ERAP1 aminopeptidase inhibitors, primary screen, biochemical, single point, plate reader; hit rate 0.15% among 340,000; Endoplasmic reticulum aminopeptidase 1 (Homo sapiens), Q9NZ08; recombinant ERAP1, Leu-AMC fluorescence, 60 min; inhibition, % at 10.7 µM;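 active = mean replicate inhibition of at least 30%, or all replicates individually reaching that 30% level; inactive = mean below 30% and not every replicate reaching it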;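 note: 0% = neutral control wells and 100% = L-leucinethiol positive control wells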
# miR122 inh – miR-122 Renilla sensor signal increase in Huh7, primary screen, miR-122 inhibitor project, cell-based, single point, plate reader; Huh7 miR-122 Renilla luciferase sensor, 48 h; neutral wells = 0, positive control = 100; activation (reporter increase), % at 12.5 µM; hit rate 0.3% among 340,000; AID 602342, 2012;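 active = mean replicate activation score at least 90 and every replicate individually at or above 90; inconclusive = only one of the two criteria met; inactive = neither criterion met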;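 note: higher luciferase means less miR-122 activity so hits act as miR-122 inhibitors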
# GSIS activator – GLuc luminescence reporter in INS-1E cells, primary screen for activators of glucose-dependent secretion of insulin | INS-1E GLuc reporter insulin secretion, 2-3 h | activation, % at 16.6 µM | hit rate 0.61% among 370,000;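 active = lowest replicate activation of at least 40%, so every replicate reaches that level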;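 note: 0% = median of neutral control wells and 100% = median of IBMX positive control wells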
# DENV2 CPE – inhibitors of DENV2 cytopathic effect, primary screen, cell-based, plate reader, single concentration; DENV2-infected cells, cytopathic effect rescue; CPE inhibition, % at 9.99 µM; hit rate 1.7% among 350,000; AID 651640, 2012; in the data active = CPE inhibition above about 20%, passing the limit was not always enough; inconclusive = no clear call, values can overlap the other calls; tested in BHK-21 cells;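 note: 0% = median of neutral control wells and 100% = median of positive control wells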
# Active calls of the source: *; ? = inconclusive; . = no result given; ! = not active in a repeat; [ ] = remark or other dose. In the library only some 2.6% were active in any assay of this set; here they are far more common.
SMILES,F508del corr,E-sel inducer,ERAP1 inh,miR122 inh,GSIS activator,DENV2 CPE
Cc1ccc(NC(=O)CN(C)C(=O)COc2cccc3cccnc23)cc1,.,.,.,.,40*,.
CC(C)(C)S(=O)N1Cc2cc(C(=O)NCc3ccc4c(c3)OCO4)nc(-c3cccc(C#CCC4CCCC4)c3)c2[C@H]1CCO (stereo partly specified),4,.,-7,.,.,7
COc1ccc(N2CCN(C(CNC(=O)c3ccco3)c3ccco3)CC2)cc1 (stereo unspecified),0,.,1,-5,3,8
C[C@H](CO)N1C[C@H](C)[C@H](CN(C)S(=O)(=O)c2ccc(Cl)cc2)Oc2c(NC(=O)NC3CCCCC3)cccc2C1=O,-3,.,2,-14[16.7 µM],.,-19
CC(=O)NC[C@@H]1[C@@H](c2ccc(-c3ccccc3F)cc2)[C@H](CO)N1C(=O)C1CC1,-2,0,-1,-14[16.7 µM],1,-8
CN(C(=O)CSCC(=O)Nc1ccc(Cl)cc1)C1CCCCC1,3,0,3,0,-15,62*
CCOC(=O)c1ccc(S(=O)(=O)NC2CCCCCCC2)n1C,.,.,.,128*,.,.
O=C(CSc1ccc(-c2cccnc2)nn1)Nc1ccc(Br)cc1,-2,0,-7,-2,.,30*
CCCOc1ccc(/C=N/NC(=O)C(=O)Nc2ccccn2)cc1,.,.,.,7,52*,.
COC(=O)C[C@@H]1CC[C@H]2[C@@H](COc3ccc(NS(C)(=O)=O)cc3C(=O)N2C)O1,-2,0,.,25[16.7 µM],3,-2
C[C@@H]1CCCCO[C@@H](CN(C)C(=O)Nc2ccc(F)cc2)[C@@H](C)CN([C@@H](C)CO)C(=O)c2cc(NC(=O)NC3CCCCC3)ccc2O1,.,1,.,.,4,.
O=C(CN(Cc1ccccc1)C1=NCCS1)c1ccccc1,.,.,2,-3,-7,39*
C[C@@H]1CN([C@@H](C)CO)C(=O)c2cc(NC(=O)Nc3cccc4ccccc34)ccc2O[C@@H](C)CCCCO[C@@H]1CN(C)CC1CCCCC1,-1,0,-6,-34[16.7 µM],-14,-3
C[C@H]1CN([C@@H](C)CO)C(=O)c2cc(-c3ccccc3)cnc2O[C@H]1CN(C)Cc1cccnc1,1,0,-6,0[16.7 µM],14,-5
CO[C@H]1CN(C)C(=O)c2ccc(NC(=O)C3CCC3)cc2OC[C@H](C)N(C(=O)CN(C)C)C[C@@H]1C,-3,0,1,.,17,-5
C/C=C/c1ccc([C@H]2[C@@H](CO)N(C(=O)COC)[C@@H]2CNC(=O)CC)cc1,8.3*,0,0,-7[16.7 µM],-2,-12
C[C@@H]1CCCCO[C@@H](CN(C)S(=O)(=O)c2ccccc2)[C@@H](C)CN([C@H](C)CO)C(=O)c2cc(NC(=O)Nc3ccc(F)cc3)ccc2O1,1,0,3,-1[16.7 µM],5,-8
Cc1ccc(-c2cnc3c(c2)C(=O)N([C@@H](C)CO)C[C@H](C)[C@@H](CN(C)S(C)(=O)=O)O3)cc1,-1,0,-2,-5[16.7 µM],13,?
COc1ccc(N(C(=O)CNC(=O)c2ccco2)C(C(=O)NC2CCCC2)c2ccc(C)o2)cc1 (stereo unspecified),0,.,-3,.,2,-7
O=C(C1CCOCC1)N1CC(=O)N2[C@H](CO)[C@H](c3ccc(C#Cc4cccc(F)c4)cc3)[C@@H]2C1,-1,1,-2,.,-2,3
CCC(=O)N1C[C@@H](C)[C@@H](OC)CN(C)C(=O)c2ccc(NC(=O)c3ccc(F)cc3)cc2OC[C@H]1C,0,0,0,12[16.7 µM],-2,-5
COc1cc(/C=C/C(=O)NC(=O)c2ccccc2O)ccc1OC(C)=O,0,.,.,-5,4,73*
CCOC(=O)c1c(NC(=O)c2ccoc2C)sc(C(=O)N(C)C)c1C,.,.,.,2,47*,.
Cc1c(Cl)cccc1NC(=O)CC1Sc2ccccc2NC1=O (stereo unspecified),-2,0,0,-7,-14,1
COc1ccc2c3c([nH]c2c1)[C@H](CO)N(C(=O)C1CCCCC1)CC31CCN(C(=O)NC(C)C)CC1,0,0,0,.,-7,29*
SMILES,F508del corr,E-sel inducer,ERAP1 inh,miR122 inh,GSIS activator,DENV2 CPE
CCOC(=O)Cc1nn(Cc2ccccc2)c(=O)c2ccccc12,0,0,-1,.,89*,4
CC(=O)N(C)C[C@H]1[C@H](c2ccc(-c3ccccc3F)cc2)[C@@H](CO)N1C(C)=O,0,1,-2,-5[16.7 µM],7,32*
Nc1c2c(nc3ccccc13)CCCC2,16*!,1,-4,-1,.,?
C=CCn1c(SCC(=O)N2CCCCC2)nnc1-c1ccncc1,-2,.,3,.,4,6
C/C=C/c1ccc([C@@H]2[C@H](CO)N3C(=O)CN(Cc4ccc(C(=O)OC)cc4)C[C@@H]23)cc1,-8,0,2,.,-5,5
COc1ccc(/C=C2/C(=O)N(c3cccc(F)c3)N=C2C)c(OC)c1,4,.,4,1,-2,37*
CC[C@@]1(O)C(=O)OCc2c1cc1n(c2=O)Cc2cc3c(CN(C)C)c(O)ccc3nc2-1,26*,0,4,-19,.,7
CN(C)CC(=O)Nc1ccc2c(c1)[C@@H]1C[C@H](CC(=O)NC3CCCCC3)O[C@H](CO)[C@@H]1O2,-1,1,0,3[16.7 µM],13,-1
C[C@@H]1CCCCO[C@H](CN(C)C(=O)Nc2ccc3c(c2)OCO3)[C@@H](C)CN([C@H](C)CO)C(=O)c2cc(NS(=O)(=O)c3ccc(Cl)cc3)ccc2O1,-3,0,-4,-2[16.7 µM],2,25*
Cc1ccc(S(=O)(=O)N(C)C[C@@H]2Oc3c(NC(=O)C4CCOCC4)cccc3C(=O)N([C@@H](C)CO)C[C@H]2C)cc1,-3,1,0,-14[16.7 µM],7,-2
CCOc1ccccc1OCCCC(=O)Nc1ccc(S(=O)(=O)Nc2cc(C)nc(C)n2)cc1,3,.,30*,23,12,1
O=C(C[C@@H]1CC[C@@H](NC(=O)CC2CC2)[C@@H](CO)O1)NCC(F)(F)F,-1,0,-1,12[16.7 µM],0,62*
Nc1c(C(=O)c2ccccc2)sc2nsc(SCCN3CCCC3)c12,-5,0,.,-12,-4,57*
COCCN(CC(=O)NC1CCCCC1)C(=O)/C=C/C(=O)c1ccc(OC)cc1O,-3,0,-3,.,49*,10
COc1ccc(S(=O)(=O)Nc2ccc3c(c2)C(=O)N([C@H](C)CO)C[C@@H](C)[C@@H](CN(C)S(=O)(=O)c2ccc(F)cc2)O3)cc1,4,0,1,7[16.7 µM],-4,1
